In ChEMBL document CHEMBL1144343 (J Med Chem, 2005) one finds Ki, Activity and Activity (Counts/minute) data, which are given here for ten molecules.

Experiment [1] concerns the target T1, Angiotensin II receptor (AT-1) type-1 (Rattus norvegicus, UniProt P29089+P25095).
T1 sequence (P29089 whole entry): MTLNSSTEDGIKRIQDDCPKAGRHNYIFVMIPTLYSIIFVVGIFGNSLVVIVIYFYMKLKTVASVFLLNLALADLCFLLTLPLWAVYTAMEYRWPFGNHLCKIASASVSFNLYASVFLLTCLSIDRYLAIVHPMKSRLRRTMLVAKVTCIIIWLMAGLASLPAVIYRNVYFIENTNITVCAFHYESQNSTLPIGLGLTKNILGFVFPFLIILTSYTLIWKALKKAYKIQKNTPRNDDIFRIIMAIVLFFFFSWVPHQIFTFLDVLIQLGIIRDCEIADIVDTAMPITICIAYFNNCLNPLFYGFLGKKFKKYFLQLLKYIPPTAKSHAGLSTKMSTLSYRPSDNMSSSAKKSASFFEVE
T1 sequence (P25095 whole entry): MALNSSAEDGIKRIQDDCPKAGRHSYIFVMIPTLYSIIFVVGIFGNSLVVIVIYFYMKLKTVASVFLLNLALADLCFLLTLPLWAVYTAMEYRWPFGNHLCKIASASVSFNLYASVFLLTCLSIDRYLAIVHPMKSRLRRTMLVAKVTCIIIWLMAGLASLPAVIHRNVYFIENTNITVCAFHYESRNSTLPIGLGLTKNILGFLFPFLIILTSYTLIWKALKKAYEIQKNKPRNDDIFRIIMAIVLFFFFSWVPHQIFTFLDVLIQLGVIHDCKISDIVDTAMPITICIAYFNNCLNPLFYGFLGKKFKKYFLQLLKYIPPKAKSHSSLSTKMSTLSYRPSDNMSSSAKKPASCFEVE
The experiment is described as follows: Displacement of [125I]-Ang II from angiotensin II receptor type 1 in rat liver membranes. It counts as cell membranes, Membrane. Background: Loss of bound radioactivity is the signal in a displacement assay; it reports binding, not function.

For experiment [2], the target named is T2, Type-2 angiotensin II receptor (Homo sapiens, UniProt P50052).
T2 sequence (P50052 whole entry): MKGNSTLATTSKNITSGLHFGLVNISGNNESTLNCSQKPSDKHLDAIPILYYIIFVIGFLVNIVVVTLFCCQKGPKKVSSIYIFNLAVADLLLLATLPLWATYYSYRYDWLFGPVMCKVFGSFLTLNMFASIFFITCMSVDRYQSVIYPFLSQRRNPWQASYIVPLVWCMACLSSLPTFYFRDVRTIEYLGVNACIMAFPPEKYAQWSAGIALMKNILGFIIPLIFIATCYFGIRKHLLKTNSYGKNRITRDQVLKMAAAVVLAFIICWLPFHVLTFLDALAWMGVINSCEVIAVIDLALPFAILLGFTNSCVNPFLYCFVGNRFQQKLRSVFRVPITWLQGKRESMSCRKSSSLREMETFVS
The experiment is described as follows: Displacement of [125I]-Ang II from angiotensin II receptor type 2 in pig uterus myometrium. On the set-up: species or system Sus scrofa. The settings on record: target entry is the homologue from another species. The gist of the method:
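Porcine uterine myometrial membranes (10 mg tissue equivalent) with 1 µM losartan to block AT1. Tris-HCl pH 7.4 buffer with NaCl, MgCl2, EDTA, 0.2% BSA and peptidase inhibitors. Filtration, γ-counting; nonspecific binding with 1 µM Ang II.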

The subject of the next experiment is NG108-15. The experiment is described as follows: Effect on neurite outgrowth in NG108-15 cells after treatment for 3 days (control 2.26%).
Experiment [3] has as its target T3, Type-2 angiotensin II receptor (Homo sapiens) (UniProt P50052).
T3 sequence (whole entry): T2 sequence (P50052 whole entry)
The experiment is described as follows: Effect on [3H]thymidine incorporation into PC12 cells expressing AT2 receptors at 1.0 uM. As to conditions: PC-12. (In general: Incorporation of labelled thymidine or its analogues reports DNA synthesis.)

Where a SMILES comes first, the peptide text is derived from it. [ ]: non-standard residue; d: D form. Phe(4-NH2) = Nc1ccc(C[C@H](N)C(=O)O)cc1 Where only a bound is given, the exact number is not on record here.

As a reminder, the Ki is the dissociation constant of the complex between target and ligand, obtained from inhibition or displacement. Read a high Ki as lower affinity. The molecule `CC[C@@H](C)[C@@H](C(=O)N[C@@H](Cc1c[nH]cn1)C(=O)N1CCC[C@H]1C(=O)N[C@@H](Cc1ccccc1)C(=O)O)N1Cc2cccc(NC(=O)[C@@H](NC(=O)[C@H](CCCN=C(N)N)NC(=O)[C@@H](N)CC(=O)O)C(C)C)c2N[C@@H](Cc2ccc(O)cc2)C1=O` returned a Ki in experiment [1] above 10 µM.

In turn, `CC[C@H](C)[C@H](NC(=O)[C@H](Cc1ccc(O)cc1)NC(=O)[C@@H](NC(=O)[C@H](CCCN=C(N)N)NC(=O)[C@@H](N)CC(=O)O)C(C)C)C(=O)N[C@@H](Cc1ccc(N)cc1)C(=O)N1CCC[C@H]1C(=O)N[C@@H](Cc1ccccc1)C(=O)O` (H-DRVYI[Phe(4-NH2)]PF-OH) had a Ki in experiment [1] above 10 µM.

`C[C@H](NC(=O)[C@@H](N)CC(=O)O)C(=O)Nc1cccc2c1N[C@@H](Cc1ccc(O)cc1)C(=O)N(CC(=O)N[C@@H](Cc1c[nH]cn1)C(=O)N1CCC[C@H]1C(=O)N[C@@H](Cc1ccccc1)C(=O)O)C2` had a Ki in experiment [1] above 10 µM.

Take `CC(C)[C@H](NC(=O)[C@H](CCCN=C(N)N)NC(=O)[C@@H](N)CC(=O)O)C(=O)Nc1ccc2c(c1)CN(CC(=O)N[C@@H](Cc1c[nH]cn1)C(=O)N1CCC[C@H]1C(=O)N[C@@H](Cc1ccccc1)C(=O)O)C(=O)[C@H](Cc1ccc(O)cc1)N2`: the inhibitory constant (Ki) in experiment [2] is 0.003 µM; in experiment [1], above 10 µM. The same molecule registered an Activity with NG108-15 of 11.1%. The same molecule came in with an Activity (Counts/minute) in experiment [3] of 45400.

Consider `CC(C)[C@H](NC(=O)[C@H](C)NC(=O)[C@@H](N)CC(=O)O)C(=O)Nc1cccc2c1N[C@@H](Cc1ccc(O)cc1)C(=O)N(CC(=O)N[C@@H](Cc1c[nH]cn1)C(=O)N1CCC[C@H]1C(=O)N[C@@H](Cc1ccccc1)C(=O)O)C2`, for which, in experiment [1], the inhibitory constant (Ki) was above 10 µM.

In experiment [1], `NC(N)=NCCC[C@H](NC(=O)[C@@H](N)CC(=O)O)C(=O)Nc1cccc2c1N[C@@H](Cc1ccc(O)cc1)C(=O)N(CC(=O)N[C@@H](Cc1c[nH]cn1)C(=O)N1CCC[C@H]1C(=O)N[C@@H](Cc1ccccc1)C(=O)O)C2` showed a Ki above 10 µM. Moreover, in the experiment on NG108-15, the Activity worked out at 9.35%.

In turn, `CC(C)[C@H](NC(=O)[C@H](CCCN=C(N)N)NC(=O)[C@@H](N)CC(=O)O)C(=O)Nc1cccc2c1N[C@@H](Cc1ccc(O)cc1)C(=O)N(CC(=O)N[C@@H](Cc1c[nH]cn1)C(=O)N1CCC[C@H]1C(=O)N[C@@H](Cc1ccccc1)C(=O)O)C2` registered a Ki in experiment [1] above 10 µM. Further, the Activity with NG108-15 was determined as 9.88%.

With `NC(N)=NCCC[C@H](NC(=O)[C@@H](N)CC(=O)O)C(=O)Nc1ccc2c(c1)CN(CC(=O)N[C@@H](Cc1c[nH]cn1)C(=O)N1CCC[C@H]1C(=O)N[C@@H](Cc1ccccc1)C(=O)O)C(=O)[C@H](Cc1ccc(O)cc1)N2`, the Ki in experiment [1] is above 10 µM.

In experiment [1], `CC[C@@H](C)[C@@H](C(=O)N[C@@H](Cc1c[nH]cn1)C(=O)N1CCC[C@H]1C(=O)N[C@@H](Cc1ccccc1)C(=O)O)N1Cc2cccc(NC(=O)[C@H](CCCN=C(N)N)NC(=O)[C@@H](N)CC(=O)O)c2N[C@@H](Cc2ccc(O)cc2)C1=O` had a Ki above 10 µM.

Molecule `Cc1cc(Cn2cnc3c2C[C@@H](C(=O)O)N(C(=O)C(c2ccccc2)c2ccccc2)C3)ccc1N(C)C` showed an Activity (Counts/minute) in experiment [3] of 68700.
